We go through 20 compounds from ChEMBL document CHEMBL1124828, “Synthesis and antiviral and cytotoxic activity of iodohydrin and iodomethoxy derivatives of 5-vinyl-2'-deoxyuridines, 2'-fluoro-2'-deoxyuridine, and uridine” (J Med Chem, 1990).

Structures are written as SMILES. Converted amounts (≈) assume the structure as drawn. The source made the active and inactive calls. The rule behind the calls is not given here.

As usually defined, the Ki is the dissociation constant of the complex between target and ligand, obtained from inhibition or displacement. High values mean weaker binding, low ones tighter binding. Broadly, the T/C is the result in the treated group divided by that in the control group, in per cent.

Test [1] relates to Vero. The experiment in a line: Dose to inhibit plaque formation in vero cells infected with herpes simplex virus type-1 (HSV-1,strainJLJ) was determined. The class given is functional. The settings on record: Chlorocebus sabaeus, read-out: ID50 (the source's name). The procedure, abridged: (§1)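 HSV-1 plaque-reduction assay in Vero cell monolayers. After 1-h virus adsorption at 37 °C, cells were overlaid with 1% agarose in E-MEM with 2% FBS containing the compound at 0.1, 1.0 and 10 μg/mL. Neutral red staining followed 4 days at 37 °C in 5% CO2, then plaques were counted. ID50 is the concentration cutting plaque number by 50%. The experiment was run once.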

Test [2] can be described thus: Inhibition constant was determined for the facilitated transport of [[…]]-thymidine by murine erythrocyte NBMPR-sensitive nucleoside transporter. The class given is functional, Mus musculus. The procedure, abridged: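 Murine erythrocytes; facilitated uptake of [3H]thymidine through the NBMPR-sensitive nucleoside transporter. Extracellular [3H]thymidine sampled at various times after exposure and counted by liquid scintillation. Ki taken as the inhibition constant for this transport. Values are generally the mean of two determinations (range), with some n = 1 and the 2'-deoxyuridine reference n = 3.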

Test [3] concerns P388. The experiment in a line: In vivo cytotoxicity was determined against P388 mouse leukemia cells expressed as % treated/control. The class given is functional. The gist of the method: (§2)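 B6D2F1 mice, six per group, were implanted ip with 10⁶ P388 leukemia cells in 0.2 mL saline on day 0. Compound in saline/ethanol (6:1) was given ip at 20 mg/kg on days 1–5. Mice were followed until death. Mean survival time was compared with saline-treated controls and expressed as % T/C.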

For test [4], the system named is L1210. The experiment in a line: In vitro cytotoxicity was determined against L1210 leukemia cell from mouse. The settings on record: read-out: ED50 (the source's name). The class given is functional. The gist of the method: (§3)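 Mouse L1210 cells were grown in suspension in Fischer's medium with 10% heat-inactivated horse serum at 37 °C, 5% CO2, seeded at 10⁵ cells/mL. Compound was added from ethanol, water or ethanol/water at final 50, 25, 10, 5.0, 2.5 and 1 μg/mL. Cells were counted by Coulter counter at 48 h, in triplicate. % survival = (T48−T0)/(C48−C0)×100; ED50 is the 50% survival reduction.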

The species named for test [5] is Mus musculus. The experiment in a line: Percent survival of L1210 cells in suspension was determined after a dose of 10 ug/mL in mouse. The class given is functional. The procedure, abridged:
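L1210 suspension cultures in Fischer's medium with 10% heat-inactivated horse serum, 37 °C, 5% CO2. Compound was added from ethanol, water or ethanol/water at final 50, 10 or 1 μg/mL. Cells were counted by Coulter counter after 48 h. % survival = (T48−T0)/(C48−C0)×100 versus untreated controls, given as mean ± SD (n = 3).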

Test [6] relates to L1210. The experiment in a line: Tested for cytotoxicity against murine L1210 cells in vitro; weak cytotoxicity. The class given is functional, cell-based. The following applies: Mus musculus.
Test [7] relates to Vero. The experiment in a line: Dose to inhibit plaque formation in vero cells infected with herpes simplex virus type-1 (HSV-1,strainJLJ) was determined relative to acyclovir; value ranges from 0.1-1.0 ug/mL. The class given is functional. The following applies: Chlorocebus sabaeus, read-out: ID50 (the source's name).
For test [8], the system named is Human alphaherpesvirus 1. The experiment in a line: Tested for in vitro anti-HSV-1 activity; active. The class given is functional, organism-based.
The test system of test [9] is P388. The experiment in a line: In vivo cytotoxicity was determined against P388 mouse leukemia cells, (% treated / control) at 20 mg/kg (ip) administration. The class given is functional. The gist of the method: as §2
Test [10] relates to L1210. The experiment in a line: In vitro cytotoxicity was determined against L1210 leukemia cells from mouse. The class given is functional. The following applies: read-out: ED50 (the source's name). The procedure, abridged:
as §3

In test [11] the test system is Vero. The experiment in a line: Dose to inhibit plaque formation in vero cells infected with herpes simplex virus type 1 (HSV-1,strainJLJ) was determined. The class given is functional. The settings on record: Chlorocebus sabaeus, read-out: ID50 (the source's name). The gist of the method: as §1

In the case of `COCC(O)c1cn([C@H]2C[C@H](O)[C@@H](CO)O2)c(=O)[nH]c1=O` (some centres not stated), in test [1], the IC50 is above 10 µg/mL. In test [2], this compound returned a Ki of 610 µM. In addition, the T/C in test [3] worked out at 103%. In test [4], the EC50 turned out to be 12 µg/mL (≈ 39.7 µM). Further, the Survival in [5] is listed as 37%.

Consider `O=c1[nH]c(=O)n([C@H]2C[C@H](O)[C@@H](CO)O2)cc1C(O)CBr` (some centres not stated), for which, in test [6], the Cyotoxicity entry was “weak cytotoxicity”. Moreover, the IC50 in test [7] came out at 1 µg/mL (≈ 2.85 µM).

`O=c1nc2c(cn1[C@H]1C[C@H](O)[C@@H](CO)O1)C(O)CO2` (some centres not stated): the IC50 in test [1] is above 100 µg/mL. Besides, the affinity in [2], expressed as Ki, was 8000 µM. Besides, the Survival in test [5] came to 103%.

Turning to `O=c1[nH]c(=O)n([C@H]2C[C@H](O)[C@@H](CO)O2)cc1/C=C/Br`, the result in [8] was Active.

As to `O=c1[nH]c(=O)n([C@H]2C[C@H](O)[C@@H](CO)O2)cc1CCCl`, in [8], the outcome was Active.

Turning to `O=c1[nH]c(=O)n([C@H]2C[C@H](O)[C@@H](CO)O2)cc1/C=C/I`, the IC50 in test [1] was below 0.1 µg/mL. In test [2], this compound returned a Ki of 25 µM.

For the compound `COC(CBr)c1cn([C@H]2C[C@H](O)[C@@H](CO)O2)c(=O)[nH]c1=O` (some centres not stated), in test [6], the Cyotoxicity result is “weak cytotoxicity”. Besides, the IC50 in [7] was 1 µg/mL (≈ 2.74 µM).

The compound `O=c1[nH]cc(F)c(=O)[nH]1` [FLUOROURACIL] returned a T/C in test [9] above 135%.

With `COC(CI)c1cn(C2O[C@H](CO)[C@@H](O)[C@H]2O)c(=O)[nH]c1=O` (some centres not stated), the IC50 in [1] is above 100 µg/mL. Besides, the Survival in test [5] is recorded as 108%.

Consider `C=Cc1cn([C@@H]2O[C@H](CO)[C@@H](O)[C@H]2F)c(=O)[nH]c1=O`, for which the IC50 in [1] was determined as 0.1 µg/mL (≈ 0.367 µM). The compound further had a Survival in test [5] of 87%.

Turning to `N[C@@H](Cc1ccc(N(CCCl)CCCl)cc1)C(=O)O` [MELPHALAN], in test [10], the EC50 was determined as 0.15 µg/mL (≈ 0.491 µM).

`O=c1[nH]c(=O)n(C2CC(O)C(CO)O2)cc1C(O)C(I)I` (configuration not stated): in test [1], the IC50 was above 10 µg/mL. The Ki in test [2] was found to be 220 µM. The same compound had a T/C in test [3] of 112%. Besides, in test [4], the EC50 was 0.77 µg/mL (≈ 1.47 µM). In test [5], this compound gave a Survival of 2%.

Regarding `O=c1[nH]c(=O)n([C@H]2C[C@H](O)[C@@H](CO)O2)cc1C(O)CI` (some centres not stated), the IC50 in test [1] was above 10 µg/mL. Also, the affinity in test [2] corresponds to a Ki of 155 µM. Besides, the T/C in test [3] came out at 98%. For the same compound, in test [4], the EC50 turned out to be 10.5 µg/mL (≈ 26.4 µM). Also, in test [5], the Survival is on record as 52%.

In the case of `O=c1[nH]c(=O)n(C2O[C@H](CO)[C@@H](O)[C@H]2O)cc1C(O)CI` (some centres not stated), in [1], the IC50 was above 100 µg/mL. This compound registered a Survival in [5] of 87%.

Regarding `COC(CI)c1cn([C@H]2C[C@H](O)[C@@H](CO)O2)c(=O)[nH]c1=O` (some centres not stated), the IC50 in test [1] amounted to 0.1 µg/mL (≈ 0.243 µM). Further, the Ki in [2] was 35 µM. In addition, the T/C in [3] was determined as 114%. For the same compound, the EC50 in test [4] was found to be 6 µg/mL (≈ 14.6 µM). The Survival in [5] stood at 42%.

For the compound `Nc1nc2c(ncn2COCCO)c(=O)[nH]1` [ACYCLOVIR], the IC50 in [11] stood at 0.01 µg/mL (≈ 0.0444 µM).

Regarding `O=c1[nH]c(=O)n([C@H]2C[C@H](O)[C@@H](CO)O2)cc1C(O)CCl` (some centres not stated), in test [6], the Cyotoxicity result was “weak cytotoxicity”. Besides, in [7], the IC50 amounted to 1 µg/mL (≈ 3.26 µM).

In [2], `O=c1ccn([C@H]2C[C@H](O)[C@@H](CO)O2)c(=O)[nH]1` [DEOXYURIDINE] had a Ki of 125 µM.

Consider `O=c1[nH]c(=O)n([C@@H]2O[C@H](CO)[C@@H](O)[C@H]2F)cc1C(O)CI` (some centres not stated), for which the IC50 in test [1] was above 100 µg/mL. Further, in test [5], the Survival was 93%.

Turning to `COC(CI)c1cn([C@@H]2O[C@H](CO)[C@@H](O)[C@H]2F)c(=O)[nH]c1=O` (some centres not stated), the IC50 in test [1] was above 100 µg/mL. This compound also returned a Survival in test [5] of 97%.
